Laboratory results taken from ChEMBL document CHEMBL1145520, “RAS-RAF-MEK-dependent oxidative cell death involving voltage-dependent anion channels” (Nature, 2007).
pEC50, pIC50, pKd: −log10 of the molar value. Calls of active or inactive are those of the source. No cut-off for these calls is given here.

Legend:
[1] = Induction of cell death in human EWS502 cells; type: functional, cell-based
BJ [2] = assay: Induction of cell death in TERT expressing human BJ cells; type: functional, cell-based
A673 [3] = assay: Induction of cell death in human A673 cells; type: functional, cell-based
HT-1080 [4] = assay: Induction of cell death in human HT1080 cells in presence of PD-98059 by trypan blue exclusion method; type: functional, cell-based
HeLa = assay: Induction of pro-caspase 3 cleavage in human HeLa cells; type: functional, cell-based
Method in brief: (§1)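 Cells either untreated, given staurosporine, or given erastin for 6–10 h, then lysed in HEPES pH 7.4 buffer with phosphatase and protease inhibitors. Lysates run on SDS-PAGE, blotted to PVDF, probed with antibodies detecting active caspase-3, with actin as loading control. Bands read on infrared imager.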

BJ [5] = assay: Induction of cell death in human BJ cells expressing TERT, LT, ST and RAS G12V mutant genes; type: functional, cell-based
BJ [6] = assay: Induction of cell death in human BJ cells expressing TERT, LT, ST and RAS G12V mutant genes at 13 uM; type: functional
U2OS = assay: Induction of cell death in human U2OS cells; type: functional, cell-based
[7] = Induction of cell death in human Hs925.T cells; type: functional, cell-based
[8] = Induction of cell death in human SKUT cells; type: functional, cell-based
[9] = molecular target: T1, Mitogen-activated protein kinase; ERK1/ERK2 (Homo sapiens) (UniProt P27361+P28482); assay: Effect on ERK1/2 phosphorylation in human A673 cells by Western blot; type: cell-based
Method in brief: (§2)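 Washed cells were lysed in pH 7.4 HEPES buffer containing orthovanadate, NaF, pyrophosphate, β-glycerophosphate and protease inhibitors. Lysates were run on SDS-PAGE, transferred to PVDF and blocked 1 h at room temperature. Blots were probed with a multiplex phospho-signalling antibody cocktail and read by infrared fluorescence scanning.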

[10] = molecular target: T1, Mitogen-activated protein kinase; ERK1/ERK2 (Homo sapiens); assay: Effect on ERK1/2 phosphorylation in human EWS502 cells by Western blot; type: cell-based; method in brief: as §2
[11] = Induction of cell death in human Hs51.T cells; type: functional, cell-based
A673 [12] = assay: Induction of PARP1 cleavage in human A673 cells; type: functional, cell-based
Method in brief: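 Cells were left untreated or given staurosporine or erastin for 6 or 8 h. Lysates were analysed by western blot for full-length and cleaved PARP1, with actin as loading control.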

Calu-1 = assay: Inhibition of human Calu1 cells expressing KRAS with activating mutations by trypan blue exclusion assay; type: functional, cell-based
Method in brief: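 Calu-1 lung carcinoma cells (activating KRAS mutation) treated with erastin dilutions. Viability measured by Trypan blue exclusion with an automated cell viability analyser after trypsinization and resuspension in growth medium. IC50 derived from the dose series.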

SK-LMS-1 = assay: Induction of cell death in human SKLMS1 cells; type: functional, cell-based
[13] = Induction of cell death in human A431NS cells; type: functional
BJ [14] = assay: Effect on intracellular oxidative species in TERT expressing human BJ cells at 4.6 uM; type: functional, cell-based
Method in brief: (§3)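 Cells seeded at 3 × 10^5 per 60 mm dish were grown overnight, then exposed to 4.6 erastin for 2–12 h; H2O2 for 5 min served as positive control. Cells were loaded with H2DCF-DA for 10 min, trypsinized, PBS-washed and stained with propidium iodide. Read-out was flow cytometry as percent of cells with DCF fluorescence in gate M1; n = 2.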

A673 [15] = assay: Induction of pro-caspase 3 cleavage in human A673 cells; type: functional, cell-based; method in brief: as §1
HT-1080 [16] = assay: Induction of pro-caspase 3 cleavage in human HT1080 cells; type: functional, cell-based; method in brief: as §1
[17] = Induction of cell death in human TC71 cells; type: functional, cell-based
HT-1080 [18] = assay: Suppression of induction of cell death in human HT1080 cells at […] by Alamar Blue assay in presence of butylated hydroxytoluene; type: functional, cell-based
BJ [19] = assay: Induction of pro-caspase 3 cleavage in human BJ cells expressing TERT, LT, ST and RAS G12V mutant genes; type: functional, cell-based; method in brief: as §1
[20] = molecular target: T1, Mitogen-activated protein kinase; ERK1/ERK2 (Homo sapiens); assay: Effect on ERK1/2 phosphorylation in human U937 cells by Western blot; type: cell-based; conditions: U-937; method in brief: as §2
HOS = assay: Induction of cell death in human HOS cells; type: functional, cell-based
LNCaP = assay: Induction of cell death in human LNCaP cells; type: functional, cell-based
BJ [21] = assay: Increase in intracellular oxidative species in human BJ cells expressing TERT, LT, ST and RAS G12V mutant genes cells at 4.6 uM; type: functional, cell-based; method in brief: as §3
[22] = molecular target: T1, Mitogen-activated protein kinase; ERK1/ERK2 (Homo sapiens); assay: Effect on ERK1/2 phosphorylation in human TC32 cells by Western blot; type: cell-based; method in brief: as §2
BJ [23] = assay: Induction of mitochondrial structural integrity loss in human BJ cells expressing TERT, LT, ST and RAS G12V mutant genes cells at 37 uM after 10 hrs; type: functional, cell-based
Method in brief: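 BJ-TERT/LT/ST/RASV12 cells exposed 10 h to erastin (37 µM per legend; 20 µg/ml in methods), then fixed in 2.5% glutaraldehyde in 0.1 M Sorenson's buffer pH 7.2 and post-fixed in 1% OsO4. Sections stained with uranyl acetate/lead citrate.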

[24] = molecular target: T1, Mitogen-activated protein kinase; ERK1/ERK2 (Homo sapiens); assay: Effect on ERK1/2 phosphorylation in human BJ cells expressing TERT, LT, ST and RAS G12V mutant genes cells by Western blot; type: cell-based; method in brief: as §2
[25] = molecular target: T1, Mitogen-activated protein kinase; ERK1/ERK2 (Homo sapiens); assay: Effect on ERK1/2 phosphorylation in human HT1080 cells by Western blot; type: cell-based; conditions: HT-1080; method in brief: as §2
[26] = molecular target: Non-selective voltage-gated ion channel VDAC2 (Homo sapiens, UniProt P45880); assay: Binding affinity to human VDAC2
[27] = molecular target: T1, Mitogen-activated protein kinase; ERK1/ERK2 (Homo sapiens); assay: Effect on ERK1/2 phosphorylation in TERT expressing human BJ cells by Western blot; type: cell-based; method in brief: as §2
[28] = molecular target: T1, Mitogen-activated protein kinase; ERK1/ERK2 (Homo sapiens); assay: Effect on ERK1/2 phosphorylation in human […] cells by Western blot; type: cell-based; conditions: SK-N-MC; method in brief: as §2

T1 sequence (P27361 whole entry, looked up): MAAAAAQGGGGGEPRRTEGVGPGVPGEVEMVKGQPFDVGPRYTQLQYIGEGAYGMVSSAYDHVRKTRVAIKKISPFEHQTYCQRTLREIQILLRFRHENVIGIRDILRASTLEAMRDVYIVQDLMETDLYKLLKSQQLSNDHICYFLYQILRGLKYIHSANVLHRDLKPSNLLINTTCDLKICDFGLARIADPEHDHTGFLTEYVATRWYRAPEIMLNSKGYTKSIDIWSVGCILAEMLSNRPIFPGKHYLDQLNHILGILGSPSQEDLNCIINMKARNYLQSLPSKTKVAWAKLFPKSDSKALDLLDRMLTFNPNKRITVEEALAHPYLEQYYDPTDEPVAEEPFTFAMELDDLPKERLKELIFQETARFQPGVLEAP
T1 sequence (P28482 whole entry, looked up): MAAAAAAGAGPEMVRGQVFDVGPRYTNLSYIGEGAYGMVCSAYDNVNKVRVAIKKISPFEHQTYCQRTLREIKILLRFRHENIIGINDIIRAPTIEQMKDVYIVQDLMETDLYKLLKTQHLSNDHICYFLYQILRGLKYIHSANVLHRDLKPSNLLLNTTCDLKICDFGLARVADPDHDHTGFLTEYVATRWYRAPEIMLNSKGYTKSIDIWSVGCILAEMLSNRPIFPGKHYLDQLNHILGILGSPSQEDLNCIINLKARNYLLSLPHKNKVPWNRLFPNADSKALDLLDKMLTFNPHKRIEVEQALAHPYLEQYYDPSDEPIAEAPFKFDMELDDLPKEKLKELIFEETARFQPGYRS
Chain of Non-selective voltage-gated ion channel VDAC2 (P45880 whole entry): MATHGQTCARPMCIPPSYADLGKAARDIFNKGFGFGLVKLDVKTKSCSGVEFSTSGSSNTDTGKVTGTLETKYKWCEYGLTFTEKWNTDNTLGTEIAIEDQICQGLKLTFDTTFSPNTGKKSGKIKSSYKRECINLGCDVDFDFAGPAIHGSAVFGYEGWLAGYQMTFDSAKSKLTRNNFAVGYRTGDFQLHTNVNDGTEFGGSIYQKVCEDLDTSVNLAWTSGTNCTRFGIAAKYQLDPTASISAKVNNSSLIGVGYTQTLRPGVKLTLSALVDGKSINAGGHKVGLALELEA

With CCOc1ccccc1-n1c(C(C)N2CCN(C(=O)COc3ccc(Cl)cc3)CC2)nc2ccccc2c1=O (stereo unspecified) [ERASTIN] the Activity [1] was 42%, the pEC50 ([1]; Homo sapiens, EWS502) was 5.00 and the Activity (BJ [2]) was 22%. For the same compound, the pEC50 (BJ [2]; Homo sapiens, BJ) was 5.00, the Activity (A673 [3]) was 54% and the pEC50 (A673 [3]; Homo sapiens, A673) was 4.52. For the same compound, the pIC50 (HT-1080 [4]) was 6.00, the Activity (HeLa) was “inactive” and the Activity (BJ [5]) was 100%. It also gave a pEC50 (BJ [5]; Homo sapiens, BJ) of 5.22, an Activity (BJ [6]) of 100% and an Activity (U2OS) of 96%. For the same compound, the pEC50 (U2OS; Homo sapiens, U2OS) was 5.22, the Activity [7] was 83% and the pEC50 ([7]; Homo sapiens) was 4.77. It also gave an Activity [8] of 73%, a pEC50 ([8]; Homo sapiens, SKUT) of 5.40 and an Activity [9] of 0.66 a.u. It also gave an Activity [10] of 0.12 a.u, an Activity [11] of 88% and a pEC50 ([11]; Homo sapiens) of 4.92. The Activity (A673 [12]) was “inactive”, the pIC50 (Calu-1) was 5.40 and the Activity (SK-LMS-1) was 100%. The pEC50 (SK-LMS-1; Homo sapiens, SK-LMS-1) was 5.22, the Activity [13] was 0% and the Activity (BJ [14]) was “inactive”. For the same compound, the Activity (A673 [15]) was “inactive”, the Activity (HT-1080 [16]) was “inactive” and the Activity [17] was 92%. The pEC50 ([17]; Homo sapiens, TC-71) was 5.00, the Activity (HT-1080 [18]) was “Active” and the Activity (BJ [19]) was “inactive”. For the same compound, the Activity [20] was 0.27 a.u, the Activity (HOS) was 100% and the pEC50 (HOS; Homo sapiens, HOS) was 4.77. For the same compound, the Activity (LNCaP) was 32%, the pEC50 (LNCaP; Homo sapiens, LNCaP) was 5.22 and the Activity (BJ [21]) was “Active”. For the same compound, the Activity [22] was 0.12 a.u, the Activity (BJ [23]) was “Active” and the Activity [24] was 0.92 a.u. It also gave an Activity [25] of 0.53 a.u, a pKd [26] of 6.95 and an Activity [27] of 0.09 a.u. The Activity [28] was 0.05 a.u.
